Only a sample is shown.
GRK2 inh = compounds blocking aptamer binding on GRK2 – biochemical, human GRK2, bead flow cytometry, HTS, primary screen; inhibition of aptamer binding, % at 10 µM; actives 0.59% (n = 330,000); Beta-adrenergic receptor kinase 1 (Homo sapiens), P25098; FAM-aptamer displacement from GRK2; AID 488847, 2010;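 active = inhibition of aptamer binding above 40%, roughly 3 SD of noise, on plates passing a quality check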;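 note: median bead fluorescence of bound FAM aptamer so fluorescent compounds give negative values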
H9c2 TAG inh = inhibitors of triacylglycerol accumulation, primary screen, cell-based, uHTS, fluorescence, H9c2; H9c2 cells, Nile Red lipid (TAG) fluorescence; cells loaded with 200 µM oleic acid; inhibition, % at 12.5 µM; actives 0.66% (n = 230,000);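 active = pattern-corrected inhibition of lipid staining of at least 50% with the nuclear-stain viability signal not falling by more than 50%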;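 note: 0% = DMSO wells and 100% = triacsin C control wells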
Lipid droplet = inhibitors of hepatocyte lipid droplet formation, primary screen, imaging, high-throughput imaging, BODIPY stain; AML12 mouse hepatocytes, oleate lipid droplets; inhibition, % at 6.5 µM; actives 0.4% (n = 240,000);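 active = lipid droplet intensity inhibited by at least 50%, with more than 500 cells counted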
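Technique: fluorescence imaging, 20x objective, two fields per well / Assay system: AML12 hepatocytes (mouse) / Measure: % inhibition of lipid droplet signal / Doses: 6.5 µM single-point dosing / Incubation: overnight exposure / Reagent: 100 µM oleic acid challenge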
NTR1 ag = agonists of human NTR1, primary screen, imaging, U2OS cells, beta-arrestin-GFP, high content | Neurotensin receptor type 1 (Homo sapiens), P30989 | NTR1-U2OS beta-arrestin-GFP spot imaging, agonist mode | activation, % at 20 µM | actives 0.17% (n = 330,000);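 active = activation at or above 40% of the spot to cytoplasm intensity ratio, with at least 20 cells analyzed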;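 note: 0% = DMSO without peptide and 100% = 100 nM NTR1 peptide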
Arrestin-AP2 inh = inhibitors of beta-arrestin/AP2 binding, primary screen, biochemical, GPCR trafficking, flow cytometry. FITC-arrestin peptide / GST-AP2 beads; AP2 beta2 appendage carries R879A mutation. inhibition, % at 10 µM. beta-arrestin 1 C-terminal peptide binding to AP2 beta2-adaptin appendage (human). actives 0.31% (n = 340,000);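 active = inhibition above a set limit, near 3 SD of compounds lacking own fluorescence, cut at about 54% in these data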;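 note: plate controls were DMSO wells for no effect and 5 µM unlabelled arrestin peptide for full effect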
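system = GST-tagged AP2 beta2-adaptin appendage (R879A) on 4 µm glutathione beads | reagent = FITC-labelled arrestin peptide probe, 50 nM final | schedule = compound with beads 12 min RT, then probe 1 h RT | signal = HyperCyt-sampled flow cytometry, FL1 channel, ex 488/em 535 nm | read-out = percent response from loss of bead-bound FITC fluorescence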
Beta2AR agonist = beta2AR agonists driving receptor internalization, primary screen, cell-based, FAP fluorogen, flow cytometry; actives 0.43% (n = 340,000); response, % (concentration not given with the values); Am2.2-beta2AR cells; Beta-2 adrenergic receptor (Homo sapiens), P07550;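 active = response above a set limit, near 3 SD of response in nonfluorescent compounds, cut at about 42% in these data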
Target sequence (P07550 whole entry, looked up): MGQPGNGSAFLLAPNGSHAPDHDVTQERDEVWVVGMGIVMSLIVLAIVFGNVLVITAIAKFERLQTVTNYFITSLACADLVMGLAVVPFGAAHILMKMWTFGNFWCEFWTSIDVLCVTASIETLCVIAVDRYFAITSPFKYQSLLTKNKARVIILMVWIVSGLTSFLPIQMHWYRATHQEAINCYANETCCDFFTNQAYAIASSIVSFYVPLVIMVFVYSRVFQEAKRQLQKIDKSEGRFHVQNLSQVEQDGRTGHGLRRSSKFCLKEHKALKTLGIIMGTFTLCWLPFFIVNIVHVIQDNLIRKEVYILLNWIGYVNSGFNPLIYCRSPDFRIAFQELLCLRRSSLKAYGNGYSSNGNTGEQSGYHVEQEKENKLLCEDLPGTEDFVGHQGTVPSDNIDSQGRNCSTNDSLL
Beta2AR ag CP1 = beta2AR agonists via receptor internalization, confirmation, cell-based, FAP fluorogen, flow cytometry, single point, cherry pick 1; shares compounds with Beta2AR agonist; Am2.2-beta2AR cells, FAP surface receptor; active compounds read low; percent response (surface receptor), % at 10 µM; actives 25% (n = 1,100);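 active = surface receptor percent response at or below 58%, roughly 3 SD from nonfluorescent compounds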
B2AR FAP counter = counter-screen for beta-2AR agonists: fluorescence in Am2.2 cells; 1,100 tested, under 10 active; calls only at 10 µM; FAP fluorogen flow cytometry, fluorescence counterscreen; active compounds read low; shares compounds with Beta2AR agonist;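 active = percent response below a set limit in fluorescence channel 1 and below 50% in channel 8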
* = called active by the depositor.

How did COc1ccc(/C=C(\NC(=O)c2ccc(OC)cc2)C(=O)Nc2ccc(C(=O)O)cc2)cc1 do in these assays?
GRK2 inh: 1; Lipid droplet: 0; NTR1 ag: 1; Arrestin-AP2 inh: 10; Beta2AR agonist: 0

What do the screens show for `Cc1cc(S(=O)(=O)N2CCOCC2)ccc1OCC(=O)Nc1ccc(F)cc1F`?
GRK2 inh: 2; Lipid droplet: 13; NTR1 ag: -1; Arrestin-AP2 inh: -11; Beta2AR agonist: 1; Beta2AR ag CP1: 105; B2AR FAP counter: inactive

Results for CCOc1ccc(CCNC(=O)C2CCN(S(=O)(=O)CC)CC2)cc1OCC ?
GRK2 inh: 0; NTR1 ag: 0; Arrestin-AP2 inh: -2; Beta2AR agonist: 1

How did COc1ccc(S(=O)(=O)N2CCCCCC2)cc1C(=O)N(C)CCOc1ccccc1 do in these assays?
GRK2 inh: 0; H9c2 TAG inh: -3; NTR1 ag: -1; Arrestin-AP2 inh: 5; Beta2AR agonist: 7

What do the screens show for `Brc1ccc(-c2csc(NC3=NCCCCC3)n2)cc1`?
GRK2 inh: 1; H9c2 TAG inh: -8; Lipid droplet: -2; NTR1 ag: 7; Arrestin-AP2 inh: 41; Beta2AR agonist: -9

What do the screens show for `COc1ccccc1NC(=O)NC1(C(=O)N2CCOCC2)CCCCC1`?
GRK2 inh: 0; Lipid droplet: 2; NTR1 ag: 0; Arrestin-AP2 inh: -17; Beta2AR agonist: -1

How did CCCNC(=O)NS(=O)(=O)c1ccc(Cl)cc1 do in these assays?
GRK2 inh: 1; H9c2 TAG inh: 10; Lipid droplet: -3; NTR1 ag: -1; Arrestin-AP2 inh: 20; Beta2AR agonist: 1

Results for Cc1cc(S(=O)(=O)N2CCOCC2)ccc1OCC(=O)Nc1ccc(F)c(Cl)c1 ?
GRK2 inh: 3; Lipid droplet: 14; NTR1 ag: 1; Arrestin-AP2 inh: -3; Beta2AR agonist: 0; Beta2AR ag CP1: 112; B2AR FAP counter: inactive

How did COc1ccc(C2/C=C\CN(C(=O)c3ccccc3)CC(=O)N2Cc2cccc(F)c2)cc1 (configuration not stated) do in these assays?
GRK2 inh: 2; H9c2 TAG inh: -17; NTR1 ag: 2; Arrestin-AP2 inh: 1; Beta2AR agonist: 4; Beta2AR ag CP1: 101; B2AR FAP counter: inactive

How did CCOC(=O)C1=C(COCCN)NC(C)=C(C(=O)OC)C1c1ccccc1Cl (configuration not stated) do in these assays?
GRK2 inh: 1; H9c2 TAG inh: 12; NTR1 ag: 12; Arrestin-AP2 inh: 17; Beta2AR agonist: 39

What do the screens show for `CCc1nc2ccc(C(=O)NCCc3ccccc3OC)cc2nc1CC`?
GRK2 inh: 0; Lipid droplet: -7; NTR1 ag: 0; Arrestin-AP2 inh: -9

Results for COc1cccc(-c2ccc(NC(=O)C3CCCN(Cc4cnn(C(C)C)c4)C3)cc2)c1 (configuration not stated) ?
GRK2 inh: 0; H9c2 TAG inh: -4; Lipid droplet: -2; NTR1 ag: 6; Arrestin-AP2 inh: 1; Beta2AR agonist: 23; Beta2AR ag CP1: 85; B2AR FAP counter: inactive

Assay outcomes deposited in PubChem by several laboratories.
